Measurements taken from PMC9226493 (Nucleic Acids Research, 2022).

How the values were obtained:
acpP^91::gfp RNA = experiment: In vitro translation of acpP::gfp RNA, western blot of AcpP1-17-GFP; type: biochemical, Escherichia coli; settings: 10-molar excess of PPNA over template RNA; performed two times; listed as (KFF)3K-acpP
Summary of the method: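 Target-gene fragment fused to gfp by overlap PCR, then T7 in vitro transcribed (3 h 45 min, 37°C; then DNase) and checked on 6% PAA/7 M urea gels. Heat-denatured RNA (1 pmol, 100 nM final) was pre-incubated with test compound at 37°C for 5 min. It was then translated in PURExpress for 2 h at 37°C. Water served as control. Analysis: 12% SDS-PAGE, anti-GFP western, Ponceau loading check, ImageJ signal relative to control.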

UPEC 536 [1] = experiment: Minimal inhibitory concentration; type: cell-based, Escherichia coli; settings: (KFF)3K-conjugated 10mer PNAs at concentrations ≤10 μM, 24 h
UPEC 536 [2] = experiment: Killing time kinetics; type: cell-based, Escherichia coli; settings: 1.25 μM, UPEC 536 10^5 cfu/ml, within 24 h

## KFFKFFKFFK [acpP 10mer PPNA]
acpP^91::gfp RNA
  effect on in vitro synthesis of AcpP1-17-GFP: substantially inhibited

## KFFKFFKFFK [csrA 10mer PPNA]
UPEC 536 [1]
  growth inhibition of UPEC 536: did not trigger complete growth inhibition

## KFFKFFKFFK [nusG 10mer PPNA]
UPEC 536 [1]
  growth inhibition of UPEC 536: did not trigger complete growth inhibition

## KFFKFFKFFK [scrambled 10mer PPNA]
UPEC 536 [2]
  abundance of living bacterial cells compared to the water control: did not affect the abundance of living bacterial cells

## KFFKFFKFFK [yidC 10mer PPNA]
UPEC 536 [1]
  growth inhibition of UPEC 536: did not trigger complete growth inhibition
